Assay results reported in ChEMBL document CHEMBL1128437, “Derivatives of 17-phenyl-18,19,20-trinorprostaglandin F2 alpha isopropyl ester: potential antiglaucoma agents” (J Med Chem, 1995).
“And” between values parts separate entries of the source, which are not always exact repeats. Equal values may be shown once.

Tests used:
Felis catus [1] = species: Felis catus; test: Concentration giving half-maximal contraction of the cat iris sphincter muscle was determined in vitro; format: functional
How it was run: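 Compounds were tested as hydrolysed free acids on isolated cat iris sphincter in organ baths. Bath solution was bicarbonate physiological saline with glucose plus indomethacin 2.8 × 10⁻⁶ M, atropine 10⁻⁷ M and propranolol 10⁻⁶ M. Resting tension was 150 mg, with at least 30 min equilibration. Cumulative dosing was at 5–10 min intervals. Isometric contraction was normalised to each tissue's maximum, averaged over four preparations, and fitted with a Hill equation for EC50.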

Felis catus [2] = species: Felis catus; test: The maximal difference in Intraocular Pressure (IOP) between treated and control eyes. The effect was tested in cats at a dose of 1.0 (ug/eye); format: functional
How it was run: (§1)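 Domestic female cats, 2–3 kg, trained for IOP measurement. One eye received a topical drop (20 µL) of drug in 0.9% NaCl with 0.5% polysorbate 80; the other eye received vehicle. IOP was read by pneumatonometer under oxibuprocain local anaesthesia before dosing and at 1, 3, 6 and 23 h. The maximal treated-minus-control difference was taken. Area between curves is the treated-eye AUC minus control-eye AUC, per animal.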

Felis catus [3] = species: Felis catus; test: The maximal difference in Intraocular Pressure (IOP) between treated and control eyes. The effect was tested in cats at a dose of 10.0 (ug/eye); format: functional; how it was run: as §1
Felis catus [4] = species: Felis catus; test: The maximal difference in Intraocular Pressure (IOP) between treated and control eyes. The effect was tested in cats at a dose of 3.0 (ug/eye); format: functional; how it was run: as §1
Felis catus [5] = species: Felis catus; test: The mean ocular irritation in the treated eyes. An arbitrary scale of from 0 to 3 was used, 0 indicates absence of irritation and 3 complete closure of the lids. The effect was tested in cats at a dose of 1.0 (ug/eye); format: functional
How it was run: (§2)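 Ocular irritation was scored in the treated eye of trained female cats, 2–3 kg. Drug was given as one topical 20 µL drop in 0.9% NaCl with 0.5% polysorbate 80. The contralateral eye got vehicle only.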

Felis catus [6] = species: Felis catus; test: The mean ocular irritation in the treated eyes. An arbitrary scale of from 0 to 3 was used, 0 indicates absence of irritation and 3 complete closure of the lids. The effect was tested in cats at a dose of 10.0 (ug/eye); format: functional; how it was run: as §2
Felis catus [7] = species: Felis catus; test: The mean ocular irritation in the treated eyes. An arbitrary scale of from 0 to 3 was used, 0 indicates absence of irritation and 3 complete closure of the lids. The effect was tested in cats at a dose of 3.0 (ug/eye); format: functional; how it was run: as §2
Felis catus [8] = species: Felis catus; test: The maximal difference in […] pupil diameter between treated and control eyes. The effect was tested in cats at a dose of 1.0 (ug/eye); format: functional
How it was run: (§3)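 Trained female cats, 2–3 kg, were dosed unilaterally with one 20 µL topical drop of drug in 0.9% NaCl/0.5% polysorbate 80, with vehicle in the contralateral eye. Horizontal pupil diameter was measured with a millimetre ruler under constant 10 lux illumination before dosing and at 1, 3, 6 and 23 h. Reported as maximal treated–control difference or as area between curves, per animal.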

Felis catus [9] = species: Felis catus; test: The maximal difference in […] pupil diameter between treated and control eyes. The effect was tested in cats at a dose of 10.0 (ug/eye); format: functional; how it was run: as §3
Felis catus [10] = species: Felis catus; test: The maximal difference in […] pupil diameter between treated and control eyes. The effect was tested in cats at a dose of 3.0 (ug/eye); format: functional; how it was run: as §3
Felis catus [11] = species: Felis catus; test: The mean area between curves for Intraocular Pressure (IOP) measured in treated and control eyes. The effect was tested in cats at a dose of 1.0 (ug/eye); format: functional; how it was run: as §1
Felis catus [12] = species: Felis catus; test: The mean area between curves for Intraocular Pressure (IOP) measured in treated and control eyes. The effect was tested in cats at a dose of 3.0 (ug/eye); format: functional; how it was run: as §1
Felis catus [13] = species: Felis catus; test: The mean area between curves for pupil diameter between treated and control eyes. The effect was tested in cats at a dose of 1.0 (ug/eye); format: functional; how it was run: as §3
Felis catus [14] = species: Felis catus; test: The mean area between curves for pupil diameter between treated and control eyes. The effect was tested in cats at a dose of 10.0 (ug/eye); format: functional; how it was run: as §3
Felis catus [15] = species: Felis catus; test: The mean area between curves for pupil diameter between treated and control eyes. The effect was tested in cats at a dose of 3.0 (ug/eye); format: functional; how it was run: as §3
Felis catus [16] = species: Felis catus; test: The mean area between curves for Intraocular Pressure (IOP) measured in treated and control eyes. The effect was tested in cats at a dose of 10.0 (ug/eye); format: functional; how it was run: as §1
Oryctolagus cuniculus [17] = species: Oryctolagus cuniculus; test: The maximal difference in conjunctival hyperemia between treated and control eyes. The effect was tested in rabbit at a dose of 0.1 (ug/eye)
Oryctolagus cuniculus [18] = species: Oryctolagus cuniculus; test: The maximal difference in conjunctival hyperemia between treated and control eyes. The effect was tested in rabbit at a dose of 0.5 (ug/eye)
Oryctolagus cuniculus [19] = species: Oryctolagus cuniculus; test: The mean area between curves for conjunctival hyperemia between treated and control eyes. The effect was tested in rabbit at a dose of 0.1 (ug/eye)
Oryctolagus cuniculus [20] = species: Oryctolagus cuniculus; test: The mean area between curves for conjunctival hyperemia between treated and control eyes. The effect was tested in rabbit at a dose of 0.5 (ug/eye)
Monkey [21] = test: The mean area between curves for Intraocular Pressure (IOP) measured in treated and control eyes. The effect was tested in monkey at a dose of 3.0 (ug/eye); format: functional, Cercopithecidae
How it was run: (§4)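 Cynomolgus monkeys trained for IOP measurement were sedated with ketamine (2–3 mg/kg) for transport and seated in restraint chairs under oxibuprocain local anaesthesia. One eye received a 10 µL drop of drug in 0.9% NaCl/0.5% polysorbate 80; the fellow eye received vehicle. IOP was read by pneumatonometer calibrated for monkey eyes before dosing and at 1, 2, 4 and 6 h. Matched-pair t test, n = 6.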

Monkey [22] = test: The maximal difference in Intraocular Pressure (IOP) measured in treated and control eyes. The effect was tested in monkey at a dose of 1.0 (ug/eye); format: functional, Cercopithecidae; how it was run: as §4
Monkey [23] = test: The mean area between curves for Intraocular Pressure (IOP) measured in treated and control eyes. The effect was tested in monkey at a dose of 1.0 (ug/eye); format: functional, Cercopithecidae; how it was run: as §4
Monkey [24] = test: The maximal difference in Intraocular Pressure (IOP) measured in treated and control eyes. The effect was tested in monkey at a dose of 3.0 (ug/eye); format: functional, Cercopithecidae; how it was run: as §4
Monkey [25] = test: The mean area between curves for Intraocular Pressure (IOP) measured in treated and control eyes. The effect was tested in monkey at a dose of 10.0 (ug/eye); format: functional, Cercopithecidae; how it was run: as §4
Monkey [26] = test: The maximal difference in Intraocular Pressure (IOP) measured in treated and control eyes. The effect was tested in monkey at a dose of 10.0 (ug/eye); format: functional, Cercopithecidae; how it was run: as §4

Row | SMILES | Imax (Felis catus [2]) | Imax (Felis catus [4]) | Irritation (Felis catus [5]) | Irritation (Felis catus [7]) | Pmax (Felis catus [8]) | Pmax (Felis catus [10]) | I ABC (Felis catus [11]) | I ABC (Felis catus [12]) | P ABC (Felis catus [13]) | P ABC (Felis catus [15]) | Hmax (Oryctolagus cuniculus [17]) | Hmax (Oryctolagus cuniculus [18]) | H ABC (Oryctolagus cuniculus [19]) | H ABC (Oryctolagus cuniculus [20]) | I ABC (Monkey [21]) | Imax (Monkey [24]) | other results
1 | O=C(O)CCC/C=C\C[C@@H]1[C@@H](/C=C/[C@H](O)CCc2ccc(Br)cc2)[C@H](O)C[C@@H]1O | – | – | – | – | – | – | – | – | – | – | – | – | – | – | – | – | EC50 (Felis catus [1]; Felis catus, Sphincter muscle): 2100 nM
2 | CC(C)OC(=O)CCC/C=C\C[C@@H]1[C@@H](/C=C/[C@H](O)CCc2ccc(Br)cc2)[C@H](O)C[C@@H]1O | -1 mmHg | <-2 mmHg | 0.5 arbitrary units | 0.2 arbitrary units | < -2.2 mm | -0.7 mm | -14 | <-17 | -27 | -2.2 | 0.2 | <0.7 | 0.3 | 0.6 | – | – | Imax (Felis catus [3]): <-2 mmHg; Irritation (Felis catus [6]): 0 arbitrary units; Pmax (Felis catus [9]): < -2.3 mm; P ABC (Felis catus [14]): -23; I ABC (Felis catus [16]): -10
3 | CC(C)OC(=O)CCC/C=C\C[C@@H]1[C@@H](/C=C/[C@@H](O)CCc2ccc(Br)cc2)[C@H](O)C[C@@H]1O | 0.3 mmHg | – | 0 arbitrary units | – | < -1.5 mm | – | 3.4 | – | -18.1 | – | <1.1 | <0.5 | <2.2 | 1.2 | – | – | Imax (Felis catus [3]): <-3 mmHg; Irritation (Felis catus [6]): 0.3 arbitrary units; Pmax (Felis catus [9]): < -6 mm; P ABC (Felis catus [14]): -80; I ABC (Felis catus [16]): <-25
4 | O=C(O)CCC/C=C\C[C@@H]1[C@@H](/C=C/C(O)CCc2cccc(Br)c2)[C@H](O)C[C@@H]1O (stereo partly specified) | – | – | – | – | – | – | – | – | – | – | – | – | – | – | – | – | EC50 (Felis catus [1]): 33 nM and 4.9 nM
5 | CC(C)OC(=O)CCC/C=C\C[C@@H]1[C@@H](/C=C/[C@@H](O)CCc2ccccc2)[C@H](O)C[C@@H]1O | 2.7 mmHg | – | 0 arbitrary units | – | < 9.7 mm | – | <36.9 | – | -126 | – | – | <1.5 | – | <-4 | -5.9 | -2.9 mmHg | Imax (Monkey [22]): <-3.3 mmHg; I ABC (Monkey [23]): <-5.8
6 | CC(C)OC(=O)CCC/C=C\C[C@@H]1[C@@H](/C=C/[C@@H](O)CCc2ccc(-c3ccccc3)cc2)[C@H](O)C[C@@H]1O | -1 mmHg | <-6 mmHg | 0.8 arbitrary units | 1.6 arbitrary units | < -1.5 mm | -0.8 mm | -10 | <-99.3 | <-18.3 | <-4.9 | 0.2 | <0.4 | 0.2 | 1.2 | 3 | <0.8 mmHg | I ABC (Monkey [25]): <6.1; Imax (Monkey [26]): <1.4 mmHg
7 | Cc1ccc(CCC(O)/C=C/[C@@H]2[C@@H](C/C=C\CCCC(=O)O)[C@@H](O)C[C@H]2O)cc1 (stereo partly specified) | – | – | – | – | – | – | – | – | – | – | – | – | – | – | – | – | EC50 (Felis catus [1]; Felis catus, Sphincter muscle): 40 nM
8 | Cc1ccc(CC[C@H](O)/C=C/[C@@H]2[C@@H](C/C=C\CCCC(=O)OC(C)C)[C@@H](O)C[C@H]2O)cc1 | -1 mmHg | -1.3 mmHg | 0.2 arbitrary units | 0 arbitrary units | < -3.5 mm | < -6 mm | -4.3 | -28 | <-46 | <-73 | – | <1.5 | – | 4.4 | -3.8 | <-1.6 mmHg | I ABC (Monkey [25]): -3.5; Imax (Monkey [26]): -1.5 mmHg
